Experimental findings from ChEMBL document CHEMBL1135673, “Antitumor imidazotetrazines. 41. Conjugation of the antitumor agents mitozolomide and temozolomide to peptides and lexitropsins bearing DNA major and minor groove-binding structural motifs” (J Med Chem, 2002) are described below.

As a reminder, the IC50 is the point on the concentration scale where inhibition reaches its midpoint. Read a high IC50 as weaker potency.

Peptide text beside a SMILES is read from it. * marks the point of attachment. X1 = O=C(c1ncn2c(=O)n(CCCl)nnc12)* Some results are limits rather than exact numbers.

Format in all cases: functional, cell-based
Assay [1] in a line: In vitro cytotoxicity against mouse TLX5 lymphoma cells. The procedure, abridged:
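TLX5 lymphoma cells kept in exponential growth at 2 × 10⁴ cells/mL in RPMI 1640 with 15% fetal calf serum. Cells were dosed with drug in DMSO (10 μL per 2 mL well), triplicate wells per concentration, with DMSO-only controls. After 72 h at 37 °C under 5% CO₂, cells were Coulter-counted. IC₅₀ was taken from % of control growth plots as the mean of two determinations.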

Assay [2] can be described thus: In vitro cytotoxicity against human xeroderma pigmentosum fibroblast cells HMGZip (mer-). The procedure, abridged:
(§1)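 Xeroderma pigmentosum fibroblasts HMGZip 1a (Mer⁻) and HMGhAT 2b (Mer⁺) grown in MEM, plated at 1000 cells/well, and assayed by the method of Baer et al.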

The nature of assay [3]: In vitro cytotoxicity against human xeroderma pigmentosum fibroblast cells […] (mer+). The procedure, abridged:
as §1

`COC(=O)[C@@H](NC(=O)[C@H](C)NC(=O)c1ncn2c(=O)n(CCCl)nnc12)C(C)C` had an IC50 in assay [1] of 6.9 µM.

Compound `CC(C)C[C@@H](NC(=O)c1ncn2c(=O)n(CCCl)nnc12)C(=O)O` returned a 50% inhibitory concentration (IC50) in assay [2] of 57 µM.

Regarding `COC(=O)C(CCCCN)NC(=O)c1ncn2c(=O)n(CCCl)nnc12` (stereo not drawn), the IC50 in assay [2] was found to be 68 µM.

As for `NC(=O)CNC(=O)c1ncn2c(=O)n(CCCl)nnc12`, inhibition in assay [1] was half-maximal at 34 µM (IC50).

`C[C@@H](NC(=O)c1ncn2c(=O)n(CCCl)nnc12)C(=O)O` registered an IC50 in assay [2] of 198 µM.

`COC(=O)C(CO)NC(=O)c1ncn2c(=O)n(CCCl)nnc12` (stereo not drawn) yielded an IC50 in assay [1] of 5 µM.

Take `COC(=O)C(C)NC(=O)c1ncn2c(=O)n(CCCl)nnc12` (stereo not drawn): half-maximal inhibition in assay [1] (IC50) required 1.5 µM.

In assay [1], `CC(C)(C)NC(=O)c1ncn2c(=O)n(CCCl)nnc12` displayed an IC50 of 2 µM.

Consider `O=C(O)c1ncn2c(=O)n(CCCl)nnc12`, for which the IC50 in assay [1] was 15.8 µM.

The compound `COC(=O)C(CCSC)NC(=O)c1ncn2c(=O)n(CCCl)nnc12` (stereo not drawn) displayed an IC50 in assay [1] of 50 µM.

As for `CC(C)[C@H](NC(=O)[C@@H](NC(=O)c1ncn2c(=O)n(CCCl)nnc12)[C@@H](C)O)C(=O)NCC(=O)O`, the IC50 is > 500 µM in assay [3] and 437 µM in assay [2].

On to `COC(=O)C(Cc1c[nH]c2ccccc12)NC(=O)c1ncn2c(=O)n(CCCl)nnc12` (stereo not drawn), for which the 50% inhibitory concentration (IC50) in assay [1] came out at 3.7 µM.

As for `CCOC(=O)CNC(=O)c1ncn2c(=O)n(CCCl)nnc12`, the IC50 in assay [1] amounted to 25 µM.

`NCCCCC(NC(=O)c1ncn2c(=O)n(CCCl)nnc12)C(=O)O` (stereo not drawn): the IC50 in assay [2] turned out to be 42 µM.

On to `CC(C)[C@H](NC(=O)[C@@H](NC(=O)c1ncn2c(=O)n(CCCl)nnc12)[C@@H](C)O)C(=O)NCC(=O)N[C@@H](CCCN=C(N)N)C(=O)O` (X1-TVGR-OH), for which the concentration for half-maximal inhibition (IC50) in assay [3] was > 500 µM; in assay [2] it was 288 µM.

For the compound `CC(C)[C@H](NC(=O)[C@@H](NC(=O)c1ncn2c(=O)n(CCCl)nnc12)[C@@H](C)O)C(=O)N[C@@H](CO)C(=O)N[C@@H](CCCN=C(N)N)C(=O)O` (X1-TVSR-OH), the half-maximal inhibitory concentration (IC50) in assay [3] was > 500 µM; in assay [2] it was 351 µM.

With `NC(=O)c1ncn2c(=O)n(CCCl)nnc12` [MITOZOLOMIDE], the concentration for half-maximal inhibition (IC50) in assay [3] stood at 30 µM; in assay [2], 20 µM; in assay [1] it was 2.5 µM.

`Cn1nnc2c(C(N)=O)ncn2c1=O` [TEMOZOLOMIDE] came in with an IC50 in assay [1] of 5 µM.
